The target of data set [1] is T1, Neuronal acetylcholine receptor; alpha4/beta4 (Homo sapiens, UniProt P30926+P43681). As to the kind of experiment: Agonist activity at alpha4beta4 nicotinic receptor in human SH-EP1 cells assessed as induction of radiolabeled Rb+ influx at 0.005 to 100 uM by liquid scintillation counting. It is filed as functional, cell-based. In a few lines:
(§1)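 Cells were labelled with ⁸⁶Rb⁺ for at least 4 h, then exposed for 5 min in efflux buffer (pH 7.4) to test ligand alone at ~5 nM to 100 μM. The lines were TE671/RD (muscle α1β1γδ), SH-SY5Y (α3β4*) and transfected SH-EP1-hα4β2 or -hα4β4. Efflux was Cerenkov-counted. Non-specific efflux was subtracted, and results were normalized to specific efflux from carbamylcholine (1 mM; 3 mM for SH-SY5Y).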

The test system of data set [2] is Mus musculus. Nature of the data set: Toxicity in sc dosed ICR mouse assessed occurrence of sedation. The class given is organism-based. Conditions: in vivo.
Data set [3] relates to Mus musculus. Nature of the data set: Smoke cessation activity in sc dosed ICR mouse assessed as inhibition of nicotine-induced increase in locomotor activity administered 15 mins before nicotine challenge measured after 5 mins of nicotine infusion. The class given is functional, organism-based.
For data set [4], the system named is Mus musculus. Nature of the data set: Smoke cessation activity in sc dosed ICR mouse assessed as inhibition of nicotine-induced hypothermia administered 15 mins before nicotine challenge measured after 30 mins of nicotine infusion. The class given is functional, organism-based. In a few lines: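 Male ICR mice (20–25 g) were pretreated with test drug or saline 15 min before nicotine at 2.5 mg/kg sc. Rectal temperature was taken before and 30 min after nicotine, and the change was calculated. Room temperature was 21–24 °C. AD₅₀ came from at least four doses, with at least 8 mice per dose.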

The subject of data set [5] is Mus musculus. As to the kind of experiment: Smoke cessation activity in sc dosed ICR mouse assessed as inhibition of nicotine-induced antinociception administered 15 mins before nicotine challenge measured after 5 mins of nicotine infusion by hotplate assay. The class given is functional, organism-based. In a few lines:
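Male ICR mice (20–25 g) were pretreated with saline or test drug 15 min before nicotine at 2.5 mg/kg sc. They were tested 5 min later on a 55 °C hot plate (40 s cutoff), and the result was expressed as %MPE. AD₅₀ came from at least four doses, with at least 8 mice per dose.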

In data set [6] the target is Neuronal acetylcholine receptor; alpha4/beta2 (Homo sapiens, UniProt P17787+P43681). Nature of the data set: Agonist activity at alpha4beta2 nicotinic receptor in human SH-EP1 cells assessed as induction of radiolabeled Rb+ influx at 0.005 to 100 uM by liquid scintillation counting. It is filed as functional, cell-based. The method, boiled down: as §1
For data set [7], the system named is Mus musculus. As to the kind of experiment: Smoke cessation activity in sc dosed ICR mouse assessed as inhibition of nicotine-induced antinociception administered 15 mins before nicotine challenge measured after 5 mins of nicotine infusion by tail-flick assay. The class given is functional, organism-based. In a few lines:
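Radiant-heat tail-flick latency was read 5 min later (10 s cutoff; baseline 2–4 s) and expressed as %MPE. AD₅₀ came from at least four doses, with at least 8 mice per dose.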
(In general: Hot-plate and tail-flick tests time the reaction to a heat stimulus.)

Data set [8] has as its system Mus musculus. As to the kind of experiment: Toxicity in sc dosed ICR mouse assessed occurrence of convulsion. Conditions: in vivo. The class given is organism-based.
A further data set concerns SH-EP1. Nature of the data set: Selectivity ratio of IC50 for alpha4beta2 nicotinic receptor in human SH-EP1 cells to IC50 for IC50 for human NET. It is filed as cell-based.
Data set [9] has as its target T1, Neuronal acetylcholine receptor; alpha4/beta4. Nature of the data set: Antagonist activity at alpha4beta4 nicotinic receptor in human SH-EP1 cells assessed as inhibition varbamylcholine-induced radiolabeled Rb+ influx at by liquid scintillation counting. It is filed as functional, cell-based. In a few lines: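 ⁸⁶Rb⁺-loaded human cells were given a 5-min efflux with carbamylcholine at EC₈₀–EC₉₀ plus graded test ligand. Non-specific efflux, taken with 100 μM mecamylamine or buffer, was subtracted. IC₅₀ came from a Hill fit of three independent experiments, with SEM given as a multiplication factor.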

The source made the active and inactive calls.

T1 sequence (P30926 whole entry): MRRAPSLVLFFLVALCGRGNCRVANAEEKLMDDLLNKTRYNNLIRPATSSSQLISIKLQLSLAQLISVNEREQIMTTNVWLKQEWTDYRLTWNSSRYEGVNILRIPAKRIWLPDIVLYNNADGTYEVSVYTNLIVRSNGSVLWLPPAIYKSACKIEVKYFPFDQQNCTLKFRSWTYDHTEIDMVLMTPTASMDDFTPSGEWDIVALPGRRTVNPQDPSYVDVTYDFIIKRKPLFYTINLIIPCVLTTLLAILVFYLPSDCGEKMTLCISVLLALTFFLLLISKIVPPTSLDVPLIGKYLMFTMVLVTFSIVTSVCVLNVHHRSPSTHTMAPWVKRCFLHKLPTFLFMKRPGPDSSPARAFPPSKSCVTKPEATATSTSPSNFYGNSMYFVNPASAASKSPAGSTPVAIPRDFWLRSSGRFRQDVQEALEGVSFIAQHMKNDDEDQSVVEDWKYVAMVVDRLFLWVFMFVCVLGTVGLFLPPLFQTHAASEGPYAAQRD
T1 sequence (P43681 whole entry): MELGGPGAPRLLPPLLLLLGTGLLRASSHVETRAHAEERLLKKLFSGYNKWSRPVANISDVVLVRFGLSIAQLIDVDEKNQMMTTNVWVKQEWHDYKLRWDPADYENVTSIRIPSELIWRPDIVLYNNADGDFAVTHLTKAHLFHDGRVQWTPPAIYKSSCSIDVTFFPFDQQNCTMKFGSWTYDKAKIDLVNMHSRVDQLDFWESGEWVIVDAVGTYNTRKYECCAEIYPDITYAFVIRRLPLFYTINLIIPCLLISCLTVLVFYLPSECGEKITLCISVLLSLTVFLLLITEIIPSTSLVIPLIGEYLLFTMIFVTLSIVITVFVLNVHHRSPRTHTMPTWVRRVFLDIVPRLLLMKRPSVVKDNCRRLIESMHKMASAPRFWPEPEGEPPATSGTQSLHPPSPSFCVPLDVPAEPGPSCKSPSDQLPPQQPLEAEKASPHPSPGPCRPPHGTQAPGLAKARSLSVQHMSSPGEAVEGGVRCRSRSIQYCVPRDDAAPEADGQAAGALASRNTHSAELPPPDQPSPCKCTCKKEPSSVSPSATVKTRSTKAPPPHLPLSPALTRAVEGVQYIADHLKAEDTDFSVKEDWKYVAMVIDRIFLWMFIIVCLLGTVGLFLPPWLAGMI

As for `COc1ccc([C@]2(O)OCC(C)(C)N[C@H]2C)cc1`, the result in data set [1] and in data set [6] was inactive. For the same compound, the Activity result in the data set on Mus musculus [2] and in the data set with Mus musculus [8] was “Non-toxic” each time. Further, the IC50 was greater than 15 mg/kg in the data set with Mus musculus [3], greater than 15 mg/kg with Mus musculus [4], greater than 15 mg/kg with Mus musculus [5] and 0.019 mg/kg with Mus musculus [7].
`Cc1cccc([C@]2(O)OCC(C)(C)N[C@H]2C)c1`: the result in [1] and in [6] was inactive. The Activity result in the data set on Mus musculus [2] and with Mus musculus [8] was “Non-toxic” throughout. Moreover, the IC50 in the data set with Mus musculus [3] is greater than 15 mg/kg; in the data set on Mus musculus [4] it was 2.3 mg/kg; with Mus musculus [5], 7.6 mg/kg; in the data set on Mus musculus [7], 0.054 mg/kg. The Ratio IC50 in the data set on SH-EP1 was determined as 5.3.
With `CC(NC(C)(C)C)C(=O)c1cccc(Cl)c1` (racemic) [BUPROPION], the Activity result in the data set with Mus musculus [2] and in the data set with Mus musculus [8] was “Non-toxic” each time. Moreover, the IC50 in the data set on Mus musculus [4] was 9.2 mg/kg; with Mus musculus [5], 15 mg/kg.
As to `C[C@H]1NC(C)(C)CO[C@]1(O)c1cccc(Cl)c1`, the Activity entry with Mus musculus [2] and with Mus musculus [8] was “Non-toxic” in each case. Further, the IC50 in the data set with Mus musculus [3] was greater than 15 mg/kg; with Mus musculus [4] it was greater than 15 mg/kg; in the data set on Mus musculus [5] it was 10.3 mg/kg; in the data set with Mus musculus [7], 2.5 mg/kg.
Take `C[C@@H]1NC(C)(C)CO[C@@]1(O)c1ccc(F)cc1`: the outcome in data set [1] and in data set [6] was inactive. The Activity result in the data set on Mus musculus [2] and in the data set with Mus musculus [8] was “Non-toxic” each time. The IC50 is greater than 100 µM in data set [9]; greater than 15 mg/kg in the data set on Mus musculus [3]; 5.67 mg/kg in the data set with Mus musculus [4]; greater than 15 mg/kg in the data set on Mus musculus [5]; 0.013 mg/kg with Mus musculus [7]. Further, in the data set with SH-EP1, the Ratio IC50 is 3.
On to `CC[C@@H]1NC(C)(C)CO[C@@]1(O)c1cccc(Cl)c1`, for which the result in data set [1] and in [6] was inactive. For the same compound, the Activity result with Mus musculus [2] and in the data set on Mus musculus [8] was “Non-toxic” each time. The IC50 is 10.3 mg/kg in the data set with Mus musculus [3], 7 mg/kg in the data set with Mus musculus [4], 3.7 mg/kg in the data set on Mus musculus [5] and 0.004 mg/kg with Mus musculus [7]. Further, the Ratio IC50 in the data set on SH-EP1 amounted to 67.
`COc1cccc([C@]2(O)OCC(C)(C)N[C@H]2C)c1`: the result in data set [1] and in data set [6] was inactive. Besides, the Activity result in the data set with Mus musculus [2] and with Mus musculus [8] was “Non-toxic” in each case. In addition, the IC50 in [9] is greater than 100 µM; with Mus musculus [3] it was greater than 15 mg/kg; with Mus musculus [4] it was greater than 15 mg/kg; with Mus musculus [5] it was greater than 15 mg/kg; with Mus musculus [7] it was 5.85 mg/kg. Moreover, in the data set on SH-EP1, the Ratio IC50 was 3.3.
Consider `Cc1ccc([C@]2(O)OCC(C)(C)N[C@H]2C)cc1`, for which the result in [1] and in data set [6] was inactive. Further, the Activity result with Mus musculus [2] and with Mus musculus [8] was “Non-toxic” throughout. Moreover, the IC50 is greater than 15 mg/kg with Mus musculus [3], greater than 15 mg/kg with Mus musculus [4], greater than 15 mg/kg in the data set on Mus musculus [5] and 0.004 mg/kg with Mus musculus [7].
`C[C@@H]1NC(C)(C)CO[C@@]1(O)c1ccc(F)c(F)c1`: the outcome in data set [1] and in [6] was inactive. For the same compound, the Activity entry with Mus musculus [2] and in the data set on Mus musculus [8] was “Non-toxic” each time. For the same compound, the IC50 was greater than 100 µM in data set [9]; greater than 15 mg/kg in the data set on Mus musculus [3]; greater than 15 mg/kg with Mus musculus [4]; greater than 15 mg/kg in the data set with Mus musculus [5]; 0.006 mg/kg with Mus musculus [7].
With `C[C@@H]1N(C)C(C)(C)CO[C@@]1(O)c1cccc(Cl)c1`, the result in data set [1] and in data set [6] was inactive. In addition, the Activity result in the data set with Mus musculus [2] and with Mus musculus [8] was “Non-toxic” in each case. The IC50 in the data set with Mus musculus [3] was greater than 15 mg/kg; in the data set with Mus musculus [4], greater than 15 mg/kg; with Mus musculus [5], greater than 15 mg/kg; in the data set with Mus musculus [7], 0.016 mg/kg.
As for `C[C@@H]1NC(C)(C)CO[C@@]1(O)c1ccc(Cl)cc1`, the result in data set [1] and in [6] was inactive. In addition, the Activity entry in the data set with Mus musculus [2] and in the data set with Mus musculus [8] was “Non-toxic” throughout. Besides, the IC50 is greater than 15 mg/kg with Mus musculus [3], greater than 15 mg/kg in the data set with Mus musculus [4], greater than 15 mg/kg in the data set on Mus musculus [5] and 0.019 mg/kg in the data set on Mus musculus [7].
Consider `C[C@@H]1N(C)C(C)(C)CO[C@@]1(O)c1ccc(Cl)cc1`, for which the result in [1] and in data set [6] was inactive. In addition, the Activity entry in the data set on Mus musculus [2] and in the data set with Mus musculus [8] was “Non-toxic” throughout. Besides, the IC50 with Mus musculus [3] was greater than 15 mg/kg; with Mus musculus [4], greater than 15 mg/kg; in the data set on Mus musculus [5] it was greater than 15 mg/kg; in the data set with Mus musculus [7] it was 0.32 mg/kg.
On to `C[C@@H]1NC(C)(C)CO[C@@]1(O)c1cccc([N+](=O)[O-])c1`, for which the result in data set [1] and in [6] was inactive. The Activity entry in the data set on Mus musculus [2] and in the data set on Mus musculus [8] was “Non-toxic” each time. In addition, the IC50 was greater than 15 mg/kg in the data set with Mus musculus [3], 4.7 mg/kg in the data set with Mus musculus [4], greater than 15 mg/kg in the data set with Mus musculus [5] and 4.9 mg/kg with Mus musculus [7]. The Ratio IC50 in the data set on SH-EP1 is 4.
As for `C[C@@H]1NC(C)(C)CO[C@@]1(O)c1ccc(-c2ccccc2)cc1`, the Activity result with Mus musculus [2] and in the data set with Mus musculus [8] was “Non-toxic” throughout. The IC50 in the data set on Mus musculus [3] is greater than 15 mg/kg; in the data set with Mus musculus [4] it was greater than 15 mg/kg; in the data set on Mus musculus [5], greater than 15 mg/kg; in the data set on Mus musculus [7] it was 0.021 mg/kg.
In the case of `C[C@@H]1NC(C)(C)CO[C@@]1(O)c1cccc(Br)c1`, the outcome in [1] and in [6] was inactive. For the same compound, the Activity result in the data set on Mus musculus [2] and in the data set on Mus musculus [8] was “Non-toxic” each time. Further, the IC50 in the data set with Mus musculus [3] stood at 2.6 mg/kg; in the data set with Mus musculus [4], 1.7 mg/kg; in the data set with Mus musculus [5], 4.3 mg/kg; in the data set with Mus musculus [7], 0.16 mg/kg.
Take `CC1NC(C)(C)COC1(O)c1cc(Cl)cc(Cl)c1` (racemic): the outcome in [1] and in [6] was inactive. In addition, the Activity result with Mus musculus [2] and in the data set on Mus musculus [8] was “Non-toxic” each time. In addition, the IC50 with Mus musculus [3] is 1.9 mg/kg; in the data set with Mus musculus [4] it was greater than 15 mg/kg; in the data set on Mus musculus [5], greater than 15 mg/kg; in the data set on Mus musculus [7], greater than 15 mg/kg. Further, in the data set with SH-EP1, the Ratio IC50 is 4.5.
Turning to `C[C@@H]1NC(C)(C)CO[C@@]1(O)c1cc(F)cc(F)c1`, the outcome in data set [1] and in data set [6] was inactive. The Activity result with Mus musculus [2] and with Mus musculus [8] was “Non-toxic” each time. Further, the IC50 in the data set on Mus musculus [3] was greater than 15 mg/kg; with Mus musculus [4], greater than 15 mg/kg; in the data set on Mus musculus [5], greater than 15 mg/kg; in the data set on Mus musculus [7] it was 0.0056 mg/kg.
`C[C@@H]1NC(C)(C)CO[C@@]1(O)c1cccc(Cl)c1` [RADAFAXINE]: the Activity result with Mus musculus [2] and in the data set with Mus musculus [8] was “Non-toxic” each time. Further, the IC50 in the data set on Mus musculus [3] came out at 0.9 mg/kg; with Mus musculus [5], 1 mg/kg; in the data set on Mus musculus [7] it was 0.2 mg/kg.

The values are drawn from ChEMBL document CHEMBL1177712, “Synthesis and characterization of in vitro and in vivo profiles of hydroxybupropion analogues: aids to smoking cessation” (J Med Chem, 2010).
